Test results as given in ChEMBL document CHEMBL3526129, “Species differences in tissue distribution and enzyme activities of arylacetamide deacetylase in human, rat, and mouse” (Drug Metab Dispos, 2012).

Legend:
[1] = molecular target: T1, Arylacetamide deacetylase (Homo sapiens, UniProt P22760); assay: Inhibition of AADAC in human kidney microsome
T1 sequence (P22760 whole entry): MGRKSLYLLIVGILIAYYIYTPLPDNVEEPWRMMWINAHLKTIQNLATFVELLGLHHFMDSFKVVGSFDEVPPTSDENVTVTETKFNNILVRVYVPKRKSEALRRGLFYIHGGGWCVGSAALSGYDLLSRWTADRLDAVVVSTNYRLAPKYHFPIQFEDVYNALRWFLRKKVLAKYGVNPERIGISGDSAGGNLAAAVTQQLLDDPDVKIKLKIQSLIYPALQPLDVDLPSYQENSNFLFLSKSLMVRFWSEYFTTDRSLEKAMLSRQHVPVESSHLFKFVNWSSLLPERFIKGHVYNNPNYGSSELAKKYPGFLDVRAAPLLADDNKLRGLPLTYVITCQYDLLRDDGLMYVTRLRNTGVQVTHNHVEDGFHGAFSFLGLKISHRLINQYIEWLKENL
How it was run: (§1)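 Flutamide hydrolysis to FLU-1 by pooled human jejunum (n = 10) or single-donor human renal microsomes at 0.4 mg/ml in 100 mM potassium phosphate (pH 7.4). Flutamide was 0.005–0.75 mM (jejunum) or 0.025–0.75 mM (kidney). Kinetics were fitted to the substrate inhibition equation, combined with Michaelis-Menten for jejunum. Triplicate determinations.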

[2] = Intrinsic clearance in human jejunum microsome at 0.005 to 0.75 mM; format: ADME; conditions: jejunum microsomes
How it was run: (§2)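 Flutamide hydrolysis to FLU-1 in 100 mM potassium phosphate (pH 7.4) with 0.4 mg/ml microsomal protein. Flutamide was 0.025–0.75 mM, or 0.005–0.75 mM for human jejunum. Rodent microsomes were pooled from 3 male SD rats or 5 male C57BL/6J mice. CLint is Vmax/Km, or the initial slope when Km was high; for Hill fits, CLmax. Triplicate determinations.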

[3] = Intrinsic clearance in rat lung microsome at 0.025 to 0.75 mM; format: ADME; conditions: lung microsomes; how it was run: as §2
[4] = Intrinsic clearance in mouse jejunum microsome at 0.005 to 0.75 mM; format: ADME; conditions: jejunum microsomes
[5] = molecular target: T1, Arylacetamide deacetylase; assay: Activity of AADAC in human jejunum microsome; format: ADME; conditions: microsomes
How it was run: (§3)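 Hydrolase activity of tissue microsomes in 0.2 ml mixtures of 100 mM potassium phosphate (pH 7.4). Microsomal protein: 0.4 mg/ml for flutamide (0.025–0.75 mM) and phenacetin (0.05–4 mM); 0.5 mg/ml for rifampicin (0.005–1 mM). Products measured were FLU-1, p-phenetidine and 25-deacetylrifampicin, within linear ranges. Three independent experiments.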

[6] = molecular target: T1, Arylacetamide deacetylase; assay: Activity of AADAC in human liver microsome; format: ADME; conditions: microsomes; how it was run: as §3
[7] = Intrinsic clearance in rat Liver microsome at 0.025 to 0.75 mM; format: ADME; conditions: liver microsomes, read-out: CLH; how it was run: as §2
[8] = Intrinsic clearance in human kidney microsome at 0.025 to 0.75 mM; format: ADME; conditions: kidney microsomes; how it was run: as §2
[9] = Intrinsic clearance in rat jejunum microsome at 0.005 to 0.75 mM; format: ADME; conditions: jejunum microsomes
[10] = molecular target: T1, Arylacetamide deacetylase; assay: Activity of AADAC in human kidney microsome; format: ADME; conditions: microsomes; how it was run: as §3
[11] = molecular target: T2, Arylacetamide deacetylase (Mus musculus, UniProt Q99PG0); assay: Activity of AADAC in mouse lung microsome; format: ADME; conditions: microsomes; how it was run: as §3
T2 sequence (Q99PG0 whole entry): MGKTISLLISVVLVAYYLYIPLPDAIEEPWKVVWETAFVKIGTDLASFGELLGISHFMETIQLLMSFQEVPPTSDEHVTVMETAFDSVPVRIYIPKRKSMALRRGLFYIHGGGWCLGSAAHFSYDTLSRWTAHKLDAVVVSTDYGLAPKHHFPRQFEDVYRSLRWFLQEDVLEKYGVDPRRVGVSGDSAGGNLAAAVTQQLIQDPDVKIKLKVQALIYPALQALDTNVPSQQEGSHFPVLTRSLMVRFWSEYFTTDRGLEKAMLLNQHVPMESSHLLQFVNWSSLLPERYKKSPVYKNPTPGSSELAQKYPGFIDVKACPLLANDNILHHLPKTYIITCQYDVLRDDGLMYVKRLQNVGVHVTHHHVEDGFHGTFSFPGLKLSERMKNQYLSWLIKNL

[12] = Intrinsic clearance in rat kidney microsome at 0.025 to 0.75 mM; format: ADME; conditions: kidney microsomes; how it was run: as §2
[13] = molecular target: T1, Arylacetamide deacetylase; assay: Inhibition of AADAC in human jejunum microsome; how it was run: as §1
[14] = Intrinsic clearance in mouse Liver microsome at 0.025 to 0.75 mM; format: ADME; conditions: liver microsomes, read-out: CLH; how it was run: as §2
[15] = Intrinsic clearance in human Liver microsome at 0.025 to 0.75 mM; format: ADME; conditions: liver microsomes, read-out: CLH; how it was run: as §2
[16] = Intrinsic clearance in mouse kidney microsome at 0.025 to 0.75 mM; format: ADME; conditions: kidney microsomes; how it was run: as §2
[17] = Intrinsic clearance in rat jejunum microsome at 0.05 to 4 mM; format: ADME; conditions: jejunum microsomes
[18] = Intrinsic clearance in rat kidney microsome at 0.05 to 4 mM; format: ADME; conditions: kidney microsomes
How it was run: (§4)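 Phenacetin hydrolysis by tissue microsomes: 0.05–4 mM phenacetin with 0.4 mg/ml microsomal protein in 100 mM potassium phosphate (pH 7.4). p-Phenetidine formation was read within its linear time range. CLint was Vmax/Km, or the initial slope of velocity vs substrate when Km was high. Triplicate determinations. Human liver pooled (n=50), jejunum pooled (n=10), kidney and lung single donors.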

[19] = Intrinsic clearance in human jejunum microsome at 0.05 to 4 mM; format: ADME; conditions: jejunum microsomes; how it was run: as §4
Liver microsome = assay: Intrinsic clearance in human Liver microsome at 0.05 to 4 mM; format: ADME; conditions: microsomes, 4000 µM; how it was run: as §4
[20] = Intrinsic clearance in human kidney microsome at 0.05 to 4 mM; format: ADME; conditions: microsomes, 4000 µM; how it was run: as §4
[21] = Intrinsic clearance in mouse Liver microsome at 0.05 to 4 mM; format: ADME; conditions: liver microsomes, read-out: CLH; how it was run: as §4
[22] = Intrinsic clearance in human lung microsome at 0.05 to 4 mM; format: ADME; conditions: microsomes, 4000 µM; how it was run: as §4
[23] = molecular target: T3, Arylacetamide deacetylase (Rattus norvegicus, UniProt Q9QZH8); assay: Ratio Vmax to Km in rat recombinant AADAC; format: ADME
T3 sequence (Q9QZH8 whole entry): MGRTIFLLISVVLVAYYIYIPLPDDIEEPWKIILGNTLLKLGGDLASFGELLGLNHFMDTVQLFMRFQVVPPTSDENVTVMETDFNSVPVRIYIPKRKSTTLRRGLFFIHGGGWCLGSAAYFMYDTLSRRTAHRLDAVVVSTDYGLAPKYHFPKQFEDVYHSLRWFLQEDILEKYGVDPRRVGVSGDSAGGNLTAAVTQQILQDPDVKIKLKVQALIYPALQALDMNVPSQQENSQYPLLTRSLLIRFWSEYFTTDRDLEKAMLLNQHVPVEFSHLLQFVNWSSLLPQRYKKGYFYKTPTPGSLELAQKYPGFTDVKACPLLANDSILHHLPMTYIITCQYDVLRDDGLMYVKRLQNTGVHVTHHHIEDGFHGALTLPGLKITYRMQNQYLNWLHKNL

[24] = Intrinsic clearance in mouse kidney microsome at 0.05 to 4 mM; format: ADME; conditions: kidney microsomes; how it was run: as §4
[25] = Intrinsic clearance in rat Liver microsome at 0.05 to 4 mM; format: ADME; conditions: liver microsomes, read-out: CLH; how it was run: as §4
[26] = molecular target: T1, Arylacetamide deacetylase; assay: Ratio Vmax to Km in human recombinant AADAC; format: ADME
[27] = Intrinsic clearance in rat lung microsome at 0.05 to 4 mM; format: ADME; conditions: lung microsomes
[28] = molecular target: T2, Arylacetamide deacetylase; assay: Ratio Vmax to Km in mouse recombinant AADAC; format: ADME
[29] = Intrinsic clearance in mouse jejunum microsome at 0.05 to 4 mM; format: ADME; conditions: jejunum microsomes
[30] = Intrinsic clearance in human Liver microsome at 0.05 to 1 mM; format: ADME; conditions: liver microsomes, read-out: CLH
[31] = Intrinsic clearance in mouse Liver microsome at 0.05 to 1 mM; format: ADME; conditions: liver microsomes, read-out: CLH
[32] = Intrinsic clearance in human jejunum microsome at 0.05 to 1 mM; format: ADME; conditions: jejunum microsomes
[33] = molecular target: T1, Arylacetamide deacetylase; assay: Inhibition of human recombinant AADAC
[34] = molecular target: T1, Arylacetamide deacetylase; assay: Inhibition of AADAC in human liver microsome

CC(C)C(=O)Nc1ccc([N+](=O)[O-])c(C(F)(F)F)c1 [FLUTAMIDE] showed a Ki [1] of 0.6 µM, a microsomal CLint at up to 750 µM [2] of 12.9 µL/min/mg and a microsomal CLint at up to 750 µM [3] of 0.1 µL/min/mg. For the same compound, the microsomal CLint at up to 750 µM [4] was 0.2 µL/min/mg, the S50 [5] was 0.2 mM and the Vmax [6] was 1.9 nmol/min/mg. It also gave a microsomal CLint at up to 750 µM [7] of 1.4 µL/min/mg, a microsomal CLint at up to 750 µM [8] of 1.2 µL/min/mg and a microsomal CLint at up to 750 µM [9] of 0.2 µL/min/mg. The S50 [10] was 2.1 mM, the Vmax [11] was 0 nmol/min/mg and the microsomal CLint at up to 750 µM [12] was 0.2 µL/min/mg. For the same compound, the Ki [13] was 14 µM, the microsomal CLint at up to 750 µM [14] was 1.2 µL/min/mg and the microsomal CLint at up to 750 µM [15] was 1.8 µL/min/mg. It also gave a microsomal CLint at up to 750 µM [16] of 0.6 µL/min/mg.
Compound CCOc1ccc(NC(C)=O)cc1 [PHENACETIN] has a microsomal CLint at up to 4000 µM [17] of 0.1 µL/min/mg, a microsomal CLint at up to 4000 µM [18] of 0.1 µL/min/mg and a microsomal CLint at up to 4000 µM [19] of 4 µL/min/mg. It also gave a CLH (Liver microsome) of 1.1 µL/min/mg, a CL [20] of 0.2 µL/min/mg and a microsomal CLint at up to 4000 µM [21] of 1.3 µL/min/mg. For the same compound, the CL [22] was 0.4 µL/min/mg, the Vmax/Km [23] was 2.2 uL/min/U and the microsomal CLint at up to 4000 µM [24] was 0.4 µL/min/mg. The microsomal CLint at up to 4000 µM [25] was 0.2 µL/min/mg, the Vmax/Km [26] was 3.5 uL/min/U and the microsomal CLint at up to 4000 µM [27] was 0.1 µL/min/mg. For the same compound, the Vmax/Km [28] was 5.7 uL/min/U and the microsomal CLint at up to 4000 µM [29] was 0.1 µL/min/mg.
With CO[C@H]1/C=C/O[C@@]2(C)Oc3c(C)c(O)c4c(O)c(c(/C=N/N5CCN(C)CC5)c(O)c4c3C2=O)NC(=O)/C(C)=C\C=C\[C@H](C)[C@H](O)[C@@H](C)[C@@H](O)[C@@H](C)[C@H](OC(C)=O)[C@@H]1C [RIFAMPIN] the microsomal CLint at up to 1000 µM [30] was 0.7 µL/min/mg, the microsomal CLint at up to 1000 µM [31] was 0.2 µL/min/mg and the microsomal CLint at up to 1000 µM [32] was 0.7 µL/min/mg. For the same compound, the Ki [33] was 300 µM, the Ki [34] was 200 µM and the Ki [13] was 700 µM.
